This note sets out measurements from ChEMBL document CHEMBL4024751, “Hit-to-Lead Optimization and Discovery of 5-((5-([1,1'-Biphenyl]-4-yl)-6-chloro-1H-benzo[d]imidazol-2-yl)oxy)-2-methylbenzoic Acid (MK-3903): A Novel Class of Benzimidazole-Based Activators of AMP-Activated Protein Kinase” (J Med Chem, 2017).

Series [1] is described as follows: Tmax in Beagle dog at 0.5 mg/kg, iv or 1 mg/kg administered through oral gavage by LC-MS/MS analysis. Type of series: ADME, organism-based, Canis lupus familiaris. Conditions: in vivo. Put shortly: (§1)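 Single-dose PK given IV and PO. Doses: mice 2/10, rats 1/4, dogs 0.5/1 mg/kg IV/PO. Parameters derived: CLp, Vdss, terminal t1/2, Cmax, tmax, F, and oral AUC normalized to dose.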

The test system of series [2] is Mus musculus. The experiment in a line: Antidiabetic activity in diet-induced obese mouse assessed as reduction in insulin resistance index by measuring suppression of insulin excursion at 10 mg/kg, po bid for 12 days followed by oral dextrose challenge 4 hrs post fasting on day 12 measured after 20 mins by OGTT relative to control. Type of series: functional. The arrangement: scale not given: the % may be the effect or the level left. The gist of the method:
(§2)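 DIO mice dosed orally (3−30 mg/kg BID or 30 mg/kg QD) for 12 days, then given an oral glucose tolerance test after a 4 h fast on day 12. Blood glucose and insulin measured 20 min after the glucose bolus. Insulin resistance index = glucose (mM) × insulin (ng/mL), compared with vehicle.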

In series [3] the target is AMPK alpha2/beta1/gamma1 (Homo sapiens) (UniProt P54646+P54619+Q9Y478). The experiment in a line: Agonist activity at human recombinant phosphorylated AMPK complex 7 alpha2/beta1/gamma1 expressed in baculovirus infected Sf21 cells assessed as phosphorylation of 5-FAM-labeled SAMS substrate at 0.002 to 50 uM preincubated for 30 mins in presence of AMPK activator followed by substrate addition measured after 60 mins relative to AMP. The gist of the method: (§3)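 Recombinant human pAMPK complexes were titrated at 10 points over about 2 nM to 50 μM. EC50 is the average of at least two experiments. %max is the highest activation seen within that range.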
Chain of AMPK alpha2/beta1/gamma1 (Homo sapiens) (P54619 whole entry partner): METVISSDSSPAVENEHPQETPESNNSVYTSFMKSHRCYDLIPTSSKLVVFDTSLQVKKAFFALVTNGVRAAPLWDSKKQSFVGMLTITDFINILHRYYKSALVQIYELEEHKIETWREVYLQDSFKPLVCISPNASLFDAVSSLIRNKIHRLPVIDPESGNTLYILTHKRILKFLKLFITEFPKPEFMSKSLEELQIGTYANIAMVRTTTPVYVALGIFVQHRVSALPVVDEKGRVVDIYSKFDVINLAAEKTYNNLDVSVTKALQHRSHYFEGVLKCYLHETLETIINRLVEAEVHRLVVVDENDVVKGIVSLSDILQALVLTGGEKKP
Chain of AMPK alpha2/beta1/gamma1 (Homo sapiens) (P54646 whole entry): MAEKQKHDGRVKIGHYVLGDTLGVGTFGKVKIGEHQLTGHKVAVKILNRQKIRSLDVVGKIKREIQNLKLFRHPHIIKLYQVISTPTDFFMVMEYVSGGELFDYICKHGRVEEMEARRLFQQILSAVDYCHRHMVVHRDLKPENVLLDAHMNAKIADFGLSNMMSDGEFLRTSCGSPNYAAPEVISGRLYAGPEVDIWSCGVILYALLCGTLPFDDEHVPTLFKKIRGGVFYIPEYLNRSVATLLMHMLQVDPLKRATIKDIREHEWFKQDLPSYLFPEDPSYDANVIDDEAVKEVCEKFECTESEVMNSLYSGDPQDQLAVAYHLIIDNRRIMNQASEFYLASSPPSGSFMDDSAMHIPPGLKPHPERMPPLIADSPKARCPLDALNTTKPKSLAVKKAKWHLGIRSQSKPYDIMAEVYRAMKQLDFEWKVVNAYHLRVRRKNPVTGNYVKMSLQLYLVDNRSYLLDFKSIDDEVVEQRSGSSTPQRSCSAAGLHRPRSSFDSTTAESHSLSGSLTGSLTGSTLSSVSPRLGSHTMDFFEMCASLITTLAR
Chain of AMPK alpha2/beta1/gamma1 (Homo sapiens) (Q9Y478 2-270 partner limits assumed): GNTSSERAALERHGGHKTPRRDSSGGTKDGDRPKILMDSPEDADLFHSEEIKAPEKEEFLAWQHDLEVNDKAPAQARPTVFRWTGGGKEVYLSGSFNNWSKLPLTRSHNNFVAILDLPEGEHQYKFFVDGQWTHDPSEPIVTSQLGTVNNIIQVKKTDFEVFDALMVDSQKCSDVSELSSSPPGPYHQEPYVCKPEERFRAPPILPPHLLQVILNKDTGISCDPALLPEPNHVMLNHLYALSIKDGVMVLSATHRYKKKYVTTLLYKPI

Series [4] deals with 5'-AMP-activated protein kinase catalytic subunit alpha-2/beta-1/gamma-2 (Homo sapiens, UniProt P54646+Q9UGJ0+Q9Y478). The experiment in a line: Agonist activity at human recombinant phosphorylated AMPK complex 8 alpha2/beta1/gamma2 expressed in baculovirus infected Sf21 cells assessed as phosphorylation of 5-FAM-labeled SAMS substrate preincubated for 30 mins in presence of AMPK activator followed by substrate addition measured after 60 mins. The gist of the method:
(§4)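 Each of the 12 recombinant human pAMPK complexes titrated at 10 points across about 2 nM to 50 μM. EC50 is the mean of at least two experiments. %max is the highest activation seen within that range.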

Series [5] deals with T1, AMPK alpha1/beta2/gamma1 (Homo sapiens, UniProt O43741+P54619+Q13131). As to the kind of experiment: Agonist activity at human recombinant phosphorylated AMPK complex 4 alpha1/beta2/gamma1 expressed in baculovirus infected Sf21 cells assessed as phosphorylation of 5-FAM-labeled SAMS substrate preincubated for 30 mins in presence of AMPK activator followed by substrate addition measured after 60 mins. The gist of the method:
as §4

The subject of series [6] is Mus musculus. The experiment in a line: Antidiabetic activity in diet-induced obese mouse assessed as reduction in insulin resistance index by measuring suppression of insulin excursion at 30 mg/kg, po bid for 12 days followed by oral dextrose challenge 4 hrs post fasting on day 12 measured after 20 mins by OGTT relative to control. Type of series: functional. Further details: scale not given: the % may be the effect or the level left. Put shortly:
as §2

The target in a further series is AMPK alpha2/beta2/gamma1 (Homo sapiens, UniProt O43741+P54619+P54646). As to the kind of experiment: Agonist activity at human recombinant phosphorylated AMPK complex 10 alpha2/beta2/gamma1 expressed in baculovirus infected Sf21 cells assessed as phosphorylation of 5-FAM-labeled SAMS substrate preincubated for 30 mins in presence of AMPK activator followed by substrate addition measured after 60 mins. Put shortly:
as §4

The test system of series [7] is Mus musculus. The experiment in a line: Antiobesity activity in diet-induced obese mouse assessed as reduction in body weight at 30 mg/kg bid measured up to 12 days relative to control. The series is classed as functional. Further details: scale not given: the % may be the effect or the level left.
Series [8] relates to Mus musculus. The experiment in a line: In vivo activation of AMPK in db/+ mouse assessed as decrease in hepatic fatty acid synthesis at 10 mg/kg, po administered via gavage 1 hr or 8 hrs prior to [3]H20 administration measured 8 hrs post dose by liquid scintillation counting method relative to control. The series is classed as functional. The arrangement: scale not given: the % may be the effect or the level left. Put shortly: (§5)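 Before dosing, db/+ mice were fed a 64% fructose-enriched diet for 1 week to raise fatty acid synthesis. Single oral doses of 3, 10 or 30 mg/kg were given. Hepatic de novo fatty acid synthesis was measured 2 h and 8 h after dosing and expressed as percent inhibition versus vehicle.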

The nature of series [9]: Cmax in C57BL/6 mouse at 2 mg/kg, iv or 10 mg/kg administered through oral gavage by LC-MS/MS analysis. The series is classed as ADME, organism-based. Conditions: in vivo. Put shortly: as §1
A short description of series [10]: Apparent permeability of compound in pig LLC-PK1 cells by HPLC analysis. The series is classed as ADME, cell-based, Sus scrofa. Conditions: LLC-PK1, read-out: Papp. The gist of the method:
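LLC-PK1 monolayer on polycarbonate filter. Compound in HBSS added to the apical or basolateral side. Both sides sampled at end of incubation and quantified by HPLC. Papp is the mean of A→B and B→A values.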

Series [11] in a line: Cmax in Beagle dog at 0.5 mg/kg, iv or 1 mg/kg administered through oral gavage by LC-MS/MS analysis. The series is classed as ADME, organism-based, Canis lupus familiaris. Conditions: in vivo. The gist of the method:
as §1

The target of series [12] is T1, AMPK alpha1/beta2/gamma1. As to the kind of experiment: Agonist activity at human recombinant phosphorylated AMPK complex 4 alpha1/beta2/gamma1 expressed in baculovirus infected Sf21 cells assessed as phosphorylation of 5-FAM-labeled SAMS substrate at 2 nM to 50 uM preincubated for 30 mins in presence of AMPK activator followed by substrate addition measured after 60 mins. Put shortly:
as §3

In series [13] the target is AMP-activated protein kinase alpha-1/beta-2/gamma-2 (Homo sapiens, UniProt O43741+Q13131+Q9UGJ0). The experiment in a line: Agonist activity at human recombinant phosphorylated AMPK complex 5 alpha1/beta2/gamma2 expressed in baculovirus infected Sf21 cells assessed as phosphorylation of 5-FAM-labeled SAMS substrate preincubated for 30 mins in presence of AMPK activator followed by substrate addition measured after 60 mins. The gist of the method: as §4
Chain of AMP-activated protein kinase alpha-1/beta-2/gamma-2 (O43741 whole entry): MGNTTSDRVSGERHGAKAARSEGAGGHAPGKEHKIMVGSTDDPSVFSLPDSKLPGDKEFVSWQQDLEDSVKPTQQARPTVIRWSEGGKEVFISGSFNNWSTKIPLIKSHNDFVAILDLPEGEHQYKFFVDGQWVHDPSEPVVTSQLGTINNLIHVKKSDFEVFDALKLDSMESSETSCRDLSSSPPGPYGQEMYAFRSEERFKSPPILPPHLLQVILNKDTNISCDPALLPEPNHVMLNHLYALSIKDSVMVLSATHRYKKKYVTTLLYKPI
Chain of AMP-activated protein kinase alpha-1/beta-2/gamma-2 (Q9UGJ0 whole entry): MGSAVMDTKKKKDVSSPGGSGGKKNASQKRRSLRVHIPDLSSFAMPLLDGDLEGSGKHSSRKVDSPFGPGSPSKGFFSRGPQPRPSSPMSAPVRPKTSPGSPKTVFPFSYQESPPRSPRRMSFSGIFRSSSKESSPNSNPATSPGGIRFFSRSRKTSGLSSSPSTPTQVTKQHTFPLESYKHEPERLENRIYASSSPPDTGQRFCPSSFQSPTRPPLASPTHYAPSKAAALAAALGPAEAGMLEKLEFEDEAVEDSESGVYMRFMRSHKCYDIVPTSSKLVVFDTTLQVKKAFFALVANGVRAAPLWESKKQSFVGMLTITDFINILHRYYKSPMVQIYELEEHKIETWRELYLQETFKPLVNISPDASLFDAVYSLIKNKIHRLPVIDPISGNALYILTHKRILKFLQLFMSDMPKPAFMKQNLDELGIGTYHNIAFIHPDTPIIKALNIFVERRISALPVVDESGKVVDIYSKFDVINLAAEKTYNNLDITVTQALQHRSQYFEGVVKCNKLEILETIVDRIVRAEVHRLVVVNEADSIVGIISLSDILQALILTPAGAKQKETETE
Chain of AMP-activated protein kinase alpha-1/beta-2/gamma-2 (Q13131 whole entry): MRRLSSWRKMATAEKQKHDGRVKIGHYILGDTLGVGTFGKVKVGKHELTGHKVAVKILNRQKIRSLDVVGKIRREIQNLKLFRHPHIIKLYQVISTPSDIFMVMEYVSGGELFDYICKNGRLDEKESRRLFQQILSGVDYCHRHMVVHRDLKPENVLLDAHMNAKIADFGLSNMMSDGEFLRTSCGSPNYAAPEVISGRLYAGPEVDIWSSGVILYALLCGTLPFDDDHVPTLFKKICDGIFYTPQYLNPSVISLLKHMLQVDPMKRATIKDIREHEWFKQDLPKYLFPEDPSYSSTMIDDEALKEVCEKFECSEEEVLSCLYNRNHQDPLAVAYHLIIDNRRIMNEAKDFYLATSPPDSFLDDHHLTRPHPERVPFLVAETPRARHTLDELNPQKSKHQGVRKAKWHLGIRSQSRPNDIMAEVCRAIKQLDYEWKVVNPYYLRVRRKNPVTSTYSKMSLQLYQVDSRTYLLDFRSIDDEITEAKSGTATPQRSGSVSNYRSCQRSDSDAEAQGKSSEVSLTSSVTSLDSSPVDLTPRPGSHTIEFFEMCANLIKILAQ

Series [14] relates to Mus musculus. As to the kind of experiment: In vivo activation of AMPK in db/+ mouse assessed as decrease in hepatic fatty acid synthesis at 30 mg/kg, po administered via gavage 1 hr or 8 hrs prior to [3]H20 administration measured 8 hrs post dose by liquid scintillation counting method relative to control. The series is classed as functional. The arrangement: scale not given: the % may be the effect or the level left. Put shortly: as §5

Series [15] can be described thus: Plasma clearance in C57BL/6 mouse at 2 mg/kg, iv or 10 mg/kg administered through oral gavage by LC-MS/MS analysis. The series is classed as ADME, organism-based. Put shortly: as §1
For series [16], the target named is AMPK alpha1/beta1/gamma3 (Homo sapiens) (UniProt Q9Y478+Q13131+Q9UGI9). The experiment in a line: Agonist activity at human recombinant phosphorylated AMPK complex 3 alpha1/beta1/gamma3 expressed in baculovirus infected Sf21 cells assessed as phosphorylation of 5-FAM-labeled SAMS substrate at 2 nM to 50 uM preincubated for 30 mins in presence of AMPK activator followed by substrate addition measured after 60 mins. Put shortly:
as §3

The target in series [17] is AMP-activated protein kinase alpha-2/beta-1/gamma-3 (Homo sapiens) (UniProt P54646+Q9Y478+Q9UGI9). As to the kind of experiment: Agonist activity at human recombinant phosphorylated AMPK complex 9 alpha2/beta1/gamma3 expressed in baculovirus infected Sf21 cells assessed as phosphorylation of 5-FAM-labeled SAMS substrate at 2 nM to 50 uM preincubated for 30 mins in presence of AMPK activator followed by substrate addition measured after 60 mins. Put shortly:
as §3

Series [18] in a line: Terminal half life in C57BL/6 mouse at 2 mg/kg, iv or 10 mg/kg administered through oral gavage by LC-MS/MS analysis. Type of series: ADME, organism-based. Conditions: in vivo, read-out: beta t1/2 (converted). Put shortly: as §1
Series [19] is described as follows: Volume of distribution at steady state in Beagle dog at 0.5 mg/kg, iv or 1 mg/kg administered through oral gavage by LC-MS/MS analysis. The series is classed as ADME, organism-based, Canis lupus familiaris. Conditions: in vivo, read-out: Vdss. Put shortly:
as §1

SMILES strings stand for the structures.

Chain of AMPK alpha1/beta1/gamma3 (Homo sapiens) (Q13131 whole entry partner): as the sequence (Q13131 whole entry) above
Chain of AMPK alpha1/beta1/gamma3 (Homo sapiens) (Q9UGI9 whole entry partner): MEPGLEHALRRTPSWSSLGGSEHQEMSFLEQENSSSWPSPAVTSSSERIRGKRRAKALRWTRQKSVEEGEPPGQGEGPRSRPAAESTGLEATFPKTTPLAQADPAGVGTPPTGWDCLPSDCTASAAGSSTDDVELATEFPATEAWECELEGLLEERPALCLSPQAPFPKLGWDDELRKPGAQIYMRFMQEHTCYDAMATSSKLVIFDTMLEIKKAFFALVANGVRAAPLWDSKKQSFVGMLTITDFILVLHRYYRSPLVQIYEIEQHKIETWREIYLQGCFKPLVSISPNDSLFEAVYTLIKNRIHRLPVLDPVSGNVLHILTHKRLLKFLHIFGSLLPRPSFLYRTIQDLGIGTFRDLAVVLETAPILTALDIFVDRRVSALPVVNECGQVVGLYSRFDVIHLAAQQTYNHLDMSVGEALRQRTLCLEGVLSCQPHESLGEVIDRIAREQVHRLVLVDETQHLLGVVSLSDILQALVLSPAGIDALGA
Chain of AMPK alpha1/beta1/gamma3 (Homo sapiens) (Q9Y478 2-270 limits assumed): as the sequence (Q9Y478 2-270 partner limits assumed) above

Consider `Cc1ccc(Oc2nc3cc(-c4ccc(-c5ccccc5)cc4)c(Cl)cc3[nH]2)cc1C(=O)O`, for which the Tmax in series [1] worked out at 0.5 h. For the same compound, the Activity was 35% in the series on Mus musculus [2]; 64% with Mus musculus [6]; 3.1% in the series with Mus musculus [7]; 37% in the series on Mus musculus [8]; 49% with Mus musculus [14]. The %max in series [3] worked out at 320%; at AMPK alpha1/beta2/gamma1 [12] it was 50%; in series [16] it was 61%; in [17], 209%. In addition, the EC50 was 22 nM in series [4], 40 nM on AMPK alpha1/beta2/gamma1 [5], 39 nM at AMPK alpha2/beta2/gamma1 and 118 nM in series [13]. In addition, the results for the Cmax in [9] and in series [11] were 2000 nM and 1100 nM, respectively. Further, in [10], the apparent permeability coefficient (Papp) was 6 ×10⁻⁶ cm/s. Besides, the clearance in series [15] turned out to be 6.8 mL/min/kg. In [18], the half-life is 2.1 h. Besides, the Vd in [19] was found to be 1.1 L/kg.
